Most compounds without a hit are left out; they make up all but 2.3% or so of the library.
HNF4A DNA FP = change in binding of human HNF4 alpha to DNA. P41235. HNF4a-FITC DNA binding, fluorescence polarization, 1 h. actives 0.3% (n = 360,000). activity change, % at 10 µM; in the data active means activity change above about 30%, passing the limit was not always enough
CRFBP-R2 agonist = CRF-BP/CRF-R2 complex agonism | HEK293 CRF-R2/CRF-BP, calcium dye fluorescence (FLIPR); percent of saturating CRF peptide response | activation, % at 13.2 µM | actives 0.46% (n = 350,000);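 active means activation of at least 50%, plus an integration ratio under a set limit after plate pattern correction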
Rpn11 block = Rpn11 (human) deubiquitinase inhibition; O00487; human 26S proteasome, Ub4-pepOG fluorescence polarization; 20S core pre-blocked with epoxomicin; calls only at 20 µM; actives 0.59% (n = 360,000);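 active means inhibition at 20 µM, scaled to each plate's controls, above about 33%, limit read from the data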
Target sequence (O00487 whole entry, looked up): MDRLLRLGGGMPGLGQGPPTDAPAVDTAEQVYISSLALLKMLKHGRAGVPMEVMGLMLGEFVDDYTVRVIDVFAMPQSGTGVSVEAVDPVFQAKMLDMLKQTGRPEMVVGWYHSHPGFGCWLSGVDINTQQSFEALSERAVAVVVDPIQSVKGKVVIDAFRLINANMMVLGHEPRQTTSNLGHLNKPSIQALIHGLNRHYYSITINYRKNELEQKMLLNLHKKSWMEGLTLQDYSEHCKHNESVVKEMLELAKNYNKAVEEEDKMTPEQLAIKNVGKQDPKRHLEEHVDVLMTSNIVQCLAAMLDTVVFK
CSN inh = CSN deneddylation inhibition | Q92905 | Purified CSN, SCF-Nedd8-OG deneddylation, fluorescence polarization | inhibition, % at 12.5 µM | actives 0.38% (n = 360,000);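 active means pattern-corrected inhibition above about 35%, with an unprinted fluorescence ratio check between 0.5 and 1.5, limit read from the data, passing the limit was not always enough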
Target sequence (Q92905 whole entry, looked up, one chain of several): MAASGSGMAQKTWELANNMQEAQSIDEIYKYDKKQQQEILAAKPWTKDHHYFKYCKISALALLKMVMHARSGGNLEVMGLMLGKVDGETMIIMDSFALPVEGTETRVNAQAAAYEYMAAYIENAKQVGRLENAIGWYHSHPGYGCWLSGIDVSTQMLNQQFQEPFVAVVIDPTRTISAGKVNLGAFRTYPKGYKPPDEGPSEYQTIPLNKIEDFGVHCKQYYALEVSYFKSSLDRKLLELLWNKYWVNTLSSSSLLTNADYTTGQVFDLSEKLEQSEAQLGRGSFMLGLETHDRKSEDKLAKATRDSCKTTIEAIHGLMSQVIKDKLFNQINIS
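test system = HEK293T-derived human Csn5 enzyme | amount = 0.24 nM Csn5 enzyme, final concentration | medium = Tris/NaCl/DTT buffer, pH 7.5 | schedule = 90 min reaction at room temperature | signal = FP | evaluation = inhibition of Csn5 cleavage, % | compound dosing = single dose of 12.5 µM compound with 0.25% DMSO | probe or stimulus = 10 nM SCFSkp2-Nedd8OG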
CRFR2-BP antag = antagonists of CRF-binding protein/CRF-R2 receptor complex. HEK293 CRF-R2/CRF-BP, CRF-induced calcium fluorescence. inhibition, % at 11.8 µM. actives 0.59% (n = 350,000). AID 588475;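 active means inhibition of the ligand-induced calcium signal above about 50% at the single tested concentration, limit read from the data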
TPT1 inhibitor = C. albicans TPT1 enzyme inhibition. recombinant caTPT1, FP RNA substrate dephosphorylation. inhibition, % at 5 µM. actives 0.81% (n = 300,000);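 active means inhibition above the mean of all tested compounds plus 3 SD, set per screening campaign, cut at about 24% in these data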
TPT1 inh confirm = TPT1 (C. albicans) inhibition, confirmation. shares compounds with TPT1 inhibitor. recombinant caTPT1, fluorescence polarization, RNase T1 coupled. inhibition, % at 5 µM. actives 74% (n = 2,400);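 active means inhibition above the primary screen limit, the mean inhibition of all tested compounds plus 3 SD, cut at about 25% in these data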
RNase T1 inh = RNase T1 inhibition in TPT1 counter-screen. inhibition, % at 5 µM. shares compounds with TPT1 inhibitor. AID 2153. RNase T1 cleavage, fluorescence polarization, 1536-well. actives 83% (n = 2,400);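 active means inhibition above the solvent-only control well mean plus 3 SD, limit set per screening run, cut at about 23% in these data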;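 further: inhibitors block cleavage so intact labeled substrate keeps polarization high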
Of the large screens only hits and unclear results are named; the others gave an inactive call (follow-up assays come after a bar, where shown).

Cc1[nH]c2ccccc2c1C(=O)CSC(=S)N(C)C1CCCCC1	TPT1 inhibitor 128.2 | TPT1 inh confirm inactive | RNase T1 inh inactive
COc1ccccc1/C=C/C=C1\Oc2c(ccc(O)c2CN2CCN(CCO)CC2)C1=O	HNF4A DNA FP 40.1, CRFBP-R2 agonist 59.4, TPT1 inhibitor 39.4 (not shown: Rpn11 block) | TPT1 inh confirm 46.0 | RNase T1 inh 54.4
COC(=O)c1sc2nc(N3CCCCC3)c3c(c2c1N)CCCC3	none
Cc1cccc(NC(=O)CN2C(=O)S/C(=C\c3ccc(O)c([N+](=O)[O-])c3)C2=O)c1	none
COC(=O)c1ccc(OCCCCN2CC(C)OC(C)C2)cc1 (stereo unspecified)	none
N#CC1=C(N)Oc2cc(O)c(C=Nc3ccccc3)cc2C1c1ccccc1 (stereo unspecified)	none
COc1cccc(/C=N/Nc2ncnc3c2[nH]c2ccc(C)cc23)c1OC	HNF4A DNA FP 52, CSN inh 68
CCCN1C(=O)/C(=C/C=C2\N(CC)c3ccccc3C2(C)C)SC1=S	CRFBP-R2 agonist 169.5, TPT1 inhibitor 177.8 (not shown: Rpn11 block) | TPT1 inh confirm 138.4 | RNase T1 inh 125.2
COc1ccccc1NC(=O)c1sc2nc(-c3ccco3)ccc2c1N	Rpn11 block active, TPT1 inhibitor 28 | TPT1 inh confirm inactive | RNase T1 inh 27
O=C(N/N=C/c1ccc(O)cc1O)c1ccc(CN2C(=O)c3cccc4cccc2c34)cc1	none
CC(C)(C)OC(=O)N1CCCN(C(=O)Nc2ccccc2)CC1	none
N#CC1=C(N)OC2=C(CC/C2=C\c2ccc(F)cc2)C1c1ccc(F)cc1 (stereo unspecified)	TPT1 inhibitor 103.1 (no result: HNF4A DNA FP, CRFBP-R2 agonist, Rpn11 block, CSN inh, CRFR2-BP antag) | TPT1 inh confirm 94.5 | RNase T1 inh 102.2
N#Cc1c(-c2ccco2)cc(-c2ccccn2)nc1N	TPT1 inhibitor 28 | TPT1 inh confirm inactive | RNase T1 inh inactive
CCC(C)(C(=O)NC1CCCC1)N(Cc1cccs1)C(=O)Cc1cccs1 (stereo unspecified)	none
O=C(Cc1ccc(Cl)cc1)NNC(=S)NC(=O)c1cccnc1	TPT1 inhibitor 35 | TPT1 inh confirm 45 | RNase T1 inh 58
CCOc1ccc(-n2c(C)cc(/C=C3/C(=N)N4C(=NC3=O)SN=C4S(C)(=O)=O)c2C)cc1	CRFR2-BP antag 93
CCN(CC)C(=O)c1cccc(-c2csc(C(O)c3ccc(F)c(OC)c3)n2)c1 (stereo unspecified)	none (no result: CRFBP-R2 agonist, CRFR2-BP antag, TPT1 inhibitor)
O=C(O)C(=O)/C(=C\c1cccc2ccccc12)c1ccc2ccccc2n1	CRFBP-R2 agonist 96.2, TPT1 inhibitor 49.0 (not shown: Rpn11 block) | TPT1 inh confirm 89.1 | RNase T1 inh 102.3
CCOc1ccccc1C1C(C#N)=C(N)SC(N)=C1C#N	TPT1 inhibitor 82 (not shown: Rpn11 block) | TPT1 inh confirm 56 | RNase T1 inh 67
CCCN1C(=O)/C(=C\C=C2/Sc3ccccc3N2CCO)SC1=S	TPT1 inhibitor 63.9 | TPT1 inh confirm 42.0 | RNase T1 inh 54.2
Cn1c(N)c(C(=O)CSc2nnnn2-c2ccccc2)c(=O)n(C)c1=O	none
COc1ccc(C2C(C(=O)NCCN(C)C)c3cc(OC)c(OC)cc3C(=O)N2C)cc1OC (stereo unspecified)	none
CCN(CC)CCCNC(=O)c1cc2nc(-c3ccccc3)cc(C(F)(F)F)n2n1	none
COc1ccc(-c2c/c(=N\c3nc(-c4ccccc4)c(C)s3)c3ccccc3o2)cc1O	TPT1 inhibitor 26.5 | TPT1 inh confirm inactive | RNase T1 inh 30.6
CC1CCCCC1NC(=O)COC(=O)c1c2c(nc3ccccc13)/C(=C/c1ccco1)CC2 (stereo unspecified)	TPT1 inhibitor 33.5 | TPT1 inh confirm 29.0 | RNase T1 inh 40.8
COc1ccc(N2C[C@H](CSC)[C@@H](CC(=O)Nc3ccc(Br)cc3)C2=O)cc1	none (no result: TPT1 inhibitor)
Cc1cc2c(c(=O)o1)C1(C(=O)N(CC(=O)O)c3ccccc31)C(C#N)=C(N)O2 (stereo unspecified)	TPT1 inhibitor 37.2 | TPT1 inh confirm 41.8 | RNase T1 inh 48.8
CSc1ccc(CN2CCN(C(=O)CC(C)C)CC2)cc1	TPT1 inhibitor 25.9 | TPT1 inh confirm inactive | RNase T1 inh inactive
CC(O)/C=C/c1ccc2ccccc2n1 (stereo unspecified)	none
CN(C)c1ccc(/C=C/c2cccc[n+]2[O-])cc1	none
O=C(CC1Nc2ccccc2NC1=O)NCCc1ccccc1 (stereo unspecified)	none
CCN(CC)c1ccc(NC(=O)COC(=O)/C=C/c2nc3ccccc3s2)cc1	none
O=C(C[n+]1cc(Br)cc2ccccc21)c1ccc(Br)cc1	TPT1 inhibitor 26.6 | TPT1 inh confirm 35.9 | RNase T1 inh 48.0
Cc1cc2oc3ccc(NCCCN4CCOCC4)cc3c(=O)c2cc1C	none
Cn1c(=O)c(Oc2ccc(Cl)cc2)c(O)c2ccccc21	none
Cc1cc(C)n(CC(O)Cn2c3ccc(Br)cc3c3cc(Br)ccc32)c(=O)n1 (stereo unspecified)	none
CC1=NN2C(=N)/C(=C\c3cc(C)n(-c4ccccc4)c3C)C(=O)N=C2S1	none
Cc1ccc(C2C(C#N)=C(N)SC(N)=C2C#N)o1	TPT1 inhibitor 66 (no result: HNF4A DNA FP, CRFBP-R2 agonist, Rpn11 block, CSN inh, CRFR2-BP antag) | TPT1 inh confirm 34 | RNase T1 inh 46
CN(C)S(=O)(=O)N1C(=O)c2ccccc2C1=O	none
CSc1ccc(Cn2c(C)c(C(=O)NCc3cccs3)sc2=O)cc1	none (no result: CRFBP-R2 agonist, CRFR2-BP antag, TPT1 inhibitor)
Cc1cc(C)cc(Nc2ccc(C(=O)O)cc2N)c1	TPT1 inhibitor 28.6 | TPT1 inh confirm inactive | RNase T1 inh inactive
Cn1c(-c2ccccc2)cnc1SCC(=O)N1CCCc2ccccc21	none
CSc1cccc(NC(=S)N(CCCN2CCCC2)Cc2cccs2)c1	none
CC(=O)c1sc(N/N=C\c2c(O)ccc3ccccc23)nc1C	HNF4A DNA FP 83, TPT1 inhibitor 117 (not shown: Rpn11 block) | TPT1 inh confirm 124 | RNase T1 inh 120
C=CCN1C(=O)/C(=C/C=C2/N(CC)c3ccc(S(=O)(=O)N(C)C)cc3N2CC)SC1=S	CRFBP-R2 agonist 164.5, TPT1 inhibitor 160.8 (not shown: Rpn11 block) | TPT1 inh confirm 143.8 | RNase T1 inh 138.0
O=C(CCCN=C1NS(=O)(=O)c2ccccc21)OCC(=O)c1ccc(Br)cc1	none
Cc1ccccc1C(=O)N1c2ccccc2OCC1C(C)(C)C (stereo unspecified)	none
N#CC1=C(SCC(=O)c2cc3ccccc3oc2=O)NC(=O)C(C#N)C12CCCC2 (stereo unspecified)	TPT1 inhibitor 49 (not shown: Rpn11 block) | TPT1 inh confirm 30 | RNase T1 inh 39
O=C(NCc1cc(C(F)(F)F)ccc1Cl)c1cccc2c1C(=O)c1ccc(N3CCC(Cc4ccccc4)CC3)cc1S2(=O)=O	CRFBP-R2 agonist 73 (no result: TPT1 inhibitor)
COCCNCC(=O)Nc1ccc(OC(F)(F)F)cc1	TPT1 inhibitor 62 | TPT1 inh confirm inactive | RNase T1 inh inactive
CCc1ccc(C2C(C#N)=C(N)SC(N)=C2C#N)s1	TPT1 inhibitor 91 (not shown: Rpn11 block) | TPT1 inh confirm 80 | RNase T1 inh 89
COC(=O)[C@H]1[C@H]2C[C@@H]3c4[nH]c5cc(OC)ccc5c4CCN3C[C@H]2C[C@@H](OC(=O)/C=C/c2cc(OC)c(OC)c(OC)c2)[C@@H]1OC	TPT1 inhibitor 38.4 | TPT1 inh confirm 35.5 | RNase T1 inh 48.0
CC(C)(C)NC(=O)C(c1ccc(C(F)(F)F)cc1)n1c(=O)c(-c2cc3ccccc3[nH]2)nc2ccccc21 (stereo unspecified)	none (no result: CRFBP-R2 agonist, Rpn11 block, CRFR2-BP antag, TPT1 inhibitor)

Compound activity as filed in PubChem.
